Sampled rows, rich in hits. Any-hit rate of the full collection: about 2.1%.
F508del corr: CFTR F508del correction in bronchial cells. CFBE cells, YFP halide quenching; stimulated with forskolin plus potentiator P3; % fluorescence drop versus neutral controls. actives 0.36% (n = 350,000). activity (quench increase), % at 7.58 µM. AID 720511;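 active = mean added fluorescence quench of at least 8% versus neutral control, with both replicates also reaching 8%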;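 also: cells transiently co-express mutant CFTR-F508del with the halide-sensitive YFP; corrector assay measuring rescue of mutant channel to the surface after 24 h compound exposure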
SMARCA2 act: activators of SMARCA2 function; MG213 cells, MMTV-luciferase reporter, dexamethasone, overnight; activation, % at 9.1 µM; actives 1% (n = 370,000); AID 652017; in the data active = activation above about 7.8%;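 also: 0% = vehicle wells and 100% = reference activator wells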
MC4R barr agon: activates human MC4R beta-arrestin recruitment. P32245. U2OS MC4R beta-arrestin complementation, luminescence; percent of melanotan II response, DMSO zero. activation, % at 8.9 µM. actives 0.98% (n = 360,000);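 active = activation above a per-plate cutoff, the mean activation of sample wells on that plate plus 3 SD, cut at about 8% in these data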
MC4R antag cAMP: antagonists of human melanocortin 4 receptor (MC4R); inhibition, % at 6.5 µM; actives 0.48% (n = 360,000); MC4R-expressing cells, MTII-stimulated cAMP, LANCE TR-FRET; P32245;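 active = inhibition above its plate's cutoff, the mean of tested wells on that plate plus 3 SD, cut at about 29% in these data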;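 also: 0% = Melanotan II alone and 100% = Melanotan II plus saturating MCL0020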
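System: U2OS-MC4R stable cell line; Technique: Eu-cAMP/anti-cAMP TR-FRET, emission 671 nm; Repeats: single well per compound; Also added: Melanotan II; Dosing: one concentration, 6.5 µM nominal; Schedule: 30-min compound, 1-h challenge, 1-h detection, room temperature.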
MC4R barr conf: human MC4R beta-arrestin agonism confirmation. activation, % at 8.9 µM. shares compounds with MC4R barr agon. actives 31% (n = 2,400). U2OS MC4R beta-arrestin recruitment, luminescence; scaled DMSO 0%, Melanotan II 100%. AID 602192;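 active = mean activation across replicates above the hit cutoff set in the earlier primary screen, cut at about 8% in these data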
MOR DOR agonist: OPRM1-OPRD1 heterodimer agonism counter-screen; shares compounds with MC4R barr agon; U2OS PathHunter beta-arrestin, beta-gal luminescence; percent of deltorphin B response, DMSO zero; activation, % at 9.2 µM; actives 5.8% (n = 2,400); AID 602194;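 active = mean activation across replicates exceeds the hit threshold derived in the earlier primary screen, cut at about 18% in these data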;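 also: 100% = deltorphin B at 0.9 µM final and 0% = DMSO alone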
Target sequence (P35372 whole entry, looked up): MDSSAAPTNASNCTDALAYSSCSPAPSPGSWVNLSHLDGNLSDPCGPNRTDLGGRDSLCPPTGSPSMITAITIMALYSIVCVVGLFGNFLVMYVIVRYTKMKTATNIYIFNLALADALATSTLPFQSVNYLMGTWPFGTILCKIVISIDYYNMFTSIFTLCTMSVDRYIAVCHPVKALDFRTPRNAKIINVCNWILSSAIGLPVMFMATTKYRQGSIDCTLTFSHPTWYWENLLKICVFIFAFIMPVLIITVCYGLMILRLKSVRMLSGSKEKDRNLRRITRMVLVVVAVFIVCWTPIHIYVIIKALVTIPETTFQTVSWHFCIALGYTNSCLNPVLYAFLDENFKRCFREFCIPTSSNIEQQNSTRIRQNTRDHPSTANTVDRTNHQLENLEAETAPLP
Target sequence (P41143 whole entry, looked up): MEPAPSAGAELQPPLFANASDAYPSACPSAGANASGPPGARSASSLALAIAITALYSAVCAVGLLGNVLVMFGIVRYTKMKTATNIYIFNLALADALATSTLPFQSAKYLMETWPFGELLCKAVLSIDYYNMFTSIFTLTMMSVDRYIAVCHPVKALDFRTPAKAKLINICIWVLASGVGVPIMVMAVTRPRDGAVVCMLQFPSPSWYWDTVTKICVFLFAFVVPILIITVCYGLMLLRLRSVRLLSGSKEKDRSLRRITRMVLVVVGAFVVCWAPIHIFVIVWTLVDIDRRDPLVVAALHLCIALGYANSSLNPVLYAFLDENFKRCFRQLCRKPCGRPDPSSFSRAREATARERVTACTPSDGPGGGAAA
The depositor's hits bear a star; . = no result given; ! = not active in a repeat.

SMILES | F508del corr | SMARCA2 act | MC4R barr agon | MC4R antag cAMP | MC4R barr conf | MOR DOR agonist
O=C(/C=C/c1ccc(Cl)cc1)NC(=S)Nc1ccc(N2CCOCC2)c(Cl)c1 | . | 4.8 | 15.0* | 11.0 | 7.2 | 4.5
O=C(Nc1ccccc1)N1C[C@@H]2[C@H](c3ccccc31)[C@H](CO)N2Cc1cocn1 | -3.8 | . | . | . | . | .
Cn1c(SCC(=O)Nc2cc(Cl)cc(Cl)c2)nnc1-c1ccc2nonc2c1 | -1.9 | -0.7 | 35.8* | -6.3 | 7.8 | 8.0
C[C@@H]1CN([C@H](C)CO)C(=O)c2cccc(N(C)C)c2O[C@H]1CN(C)Cc1ccc(C(=O)O)cc1 | -1.3 | . | . | . | . | .
O=C(NCc1ccc2c(c1)OCO2)c1cc(-c2cc(Cl)ccc2O)n[nH]1 | -0.9 | -3.3 | 11.0* | 3.2 | 4.8 | 3.6
C[C@@H]1CN([C@H](C)CO)C(=O)c2cccc(NC(=O)c3ccc(-c4nccs4)cc3)c2O[C@H]1CN(C)Cc1ccc(C(F)(F)F)cc1 | -7.2 | . | . | . | . | .
CCN=C1SC(CC(=O)Nc2sc3c(c2C#N)CCCC3)C(=O)N1CC (configuration not stated) | . | 2.9 | 12.4* | -2.0 | 2.2 | 7.0
Cc1ccc(N2C(=O)SC(Cc3ccccc3)C2=O)cc1 (configuration not stated) | 2.7 | 2.2 | 0.8 | -3.1 | . | .
O=C(NC(c1ccccc1)c1ccc2ccccc2n1)C1CCN(CCOc2ccc(Cl)cc2Cl)CC1 (configuration not stated) | 4.2 | -1.7 | 39.0* | 12.6 | 18.4* | 7.4
Cc1cccc(N2CCN(C3=NC(=O)/C(=C\c4cn[nH]c4-c4ccccc4)S3)CC2)c1 | . | -1.8 | 16.4* | 8.6 | 5.7 | 5.7
O=C(Nc1nc(-c2ccc(F)c(F)c2)cs1)c1ccc(OCC2CCCO2)cc1 (configuration not stated) | . | -3.6 | 16.9* | 1.2 | 2.9 | 28.0*
CC1CCC(C(C)C)C(OC(=O)Cn2c(-c3ccc(Cl)cc3)[n+](C)c3ccccc32)C1 (configuration not stated) | -2.2 | -5.7 | 28.1* | -1.2 | 7.7 | 8.6
Cc1ccccc1OCc1n(CC(=O)OC2CC(C)CCC2C(C)C)c2ccccc2[n+]1C (configuration not stated) | -1.6 | -7.7 | 23.2* | -3.3 | 41.2* | 27.3*
O=C(N[C@@H]1CC[C@@H](CCn2cc(C3(O)CCCC3)nn2)O[C@H]1CO)c1ccccc1F | 1.9 | . | . | . | . | .
Cc1ccc(CCc2nnc(SCC(=O)Nc3cccc(Cl)c3)n2-c2ccccc2)o1 | 1.3 | -1.9 | 27.1* | -1.2 | 3.0 | 7.6
COc1ccc(S(=O)(=O)Nc2ccc3c(c2)CC(=O)N([C@@H](C)CO)C[C@H](C)[C@@H](CN(C)S(C)(=O)=O)O3)cc1 | -1.8 | . | . | . | . | .
CCN1CCN(Cc2ccc(NC(=O)c3ccc(C)c(NC(=O)c4c[nH]c5cc(C(F)(F)F)ccc5c4=O)c3)cc2C(F)(F)F)CC1 | 5.3 | -13.2 | 11.6*! | -1.5 | 4.9 | 77.5*
COc1cc(/C=N/N=C(/N)c2nonc2N)cc(Br)c1OCc1ccccc1C | . | -3.0 | 15.8* | 25.3 | 6.4 | 3.2
COc1cc(C(=O)NC(=S)N(C)Cc2ccccc2)cc(OC)c1OC | 0.2 | 1.1 | -0.4 | 3.9 | . | .
COc1ccccc1NC(=O)Nc1nc(C(N)Cc2ccc(C(F)(F)F)cc2)cs1 (configuration not stated) | -1.1 | -5.0 | 20.7* | -2.0 | 11.3* | 14.1
Cc1ccccc1NC(=O)C(C)N1C(=O)c2ccccc2C1=O (configuration not stated) | 0.3 | 4.2 | 2.7 | 12.2 | . | .
Cc1ccc(Sc2nnc(-c3ccccc3)cc2C#N)cc1 | . | 0.8 | 13.0* | 4.1 | 2.8 | 5.6
O=C(N/N=C1/CC(c2ccccc2)Oc2ccccc21)C1CC1 (configuration not stated) | . | -2.5 | 9.6* | 9.7 | 8.7* | 9.0
CC(C)(C)OC(=O)N1CCC(NC(=O)c2[nH]cnc2C(=O)Nc2ccc(Br)cc2F)CC1 | -1.1 | 0.1 | -1.2 | 5.5 | . | .
Cc1ccccc1S(=O)(=O)N1CC[C@H]2[C@H](CO)Nc3ccc(-c4ccccc4F)cc3[C@H]21 | 0.5 | . | . | . | . | .
Cc1cccc(C(C)C)c1NC(=O)COC(=O)c1cccc(S(=O)(=O)N2CCc3ccccc3C2)c1 | . | 0.5 | 18.2* | -6.2 | 8.6* | 7.2
CCNC(=O)Nc1ccc2c(c1)C(=O)N(C)[C@H]1CC[C@H](CC(=O)NC3CCCCC3)O[C@H]1CO2 | -1.3 | . | . | . | . | .

Bioassay records from PubChem.
